Assay [1] is described as follows: reducers of endogenous Her2 protein level, primary screen, SKBR3 breast tumor cells, AlphaScreen, ATP viability (AID 461;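 active = Her2 level under about 52% in both replicate screens, with viability over 70% of control, limit read from the data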;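 for Her2 level: lower value means less Her2 protein in the cells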;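 for viability: percent of carrier control wells set as 100% viability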). The note with it: 18-24 h, measured here: SKBR3 viability, ATP luminescence, at 10 µM.
For assay [2], the target named is Receptor tyrosine-protein kinase erbB-2 (Homo sapiens) (UniProt P04626). Described as above. As to conditions: 18-24 h, at 10 µM, stronger effect = lower value.
Receptor tyrosine-protein kinase erbB-2 (Homo sapiens), sequence (P04626 whole entry, looked up): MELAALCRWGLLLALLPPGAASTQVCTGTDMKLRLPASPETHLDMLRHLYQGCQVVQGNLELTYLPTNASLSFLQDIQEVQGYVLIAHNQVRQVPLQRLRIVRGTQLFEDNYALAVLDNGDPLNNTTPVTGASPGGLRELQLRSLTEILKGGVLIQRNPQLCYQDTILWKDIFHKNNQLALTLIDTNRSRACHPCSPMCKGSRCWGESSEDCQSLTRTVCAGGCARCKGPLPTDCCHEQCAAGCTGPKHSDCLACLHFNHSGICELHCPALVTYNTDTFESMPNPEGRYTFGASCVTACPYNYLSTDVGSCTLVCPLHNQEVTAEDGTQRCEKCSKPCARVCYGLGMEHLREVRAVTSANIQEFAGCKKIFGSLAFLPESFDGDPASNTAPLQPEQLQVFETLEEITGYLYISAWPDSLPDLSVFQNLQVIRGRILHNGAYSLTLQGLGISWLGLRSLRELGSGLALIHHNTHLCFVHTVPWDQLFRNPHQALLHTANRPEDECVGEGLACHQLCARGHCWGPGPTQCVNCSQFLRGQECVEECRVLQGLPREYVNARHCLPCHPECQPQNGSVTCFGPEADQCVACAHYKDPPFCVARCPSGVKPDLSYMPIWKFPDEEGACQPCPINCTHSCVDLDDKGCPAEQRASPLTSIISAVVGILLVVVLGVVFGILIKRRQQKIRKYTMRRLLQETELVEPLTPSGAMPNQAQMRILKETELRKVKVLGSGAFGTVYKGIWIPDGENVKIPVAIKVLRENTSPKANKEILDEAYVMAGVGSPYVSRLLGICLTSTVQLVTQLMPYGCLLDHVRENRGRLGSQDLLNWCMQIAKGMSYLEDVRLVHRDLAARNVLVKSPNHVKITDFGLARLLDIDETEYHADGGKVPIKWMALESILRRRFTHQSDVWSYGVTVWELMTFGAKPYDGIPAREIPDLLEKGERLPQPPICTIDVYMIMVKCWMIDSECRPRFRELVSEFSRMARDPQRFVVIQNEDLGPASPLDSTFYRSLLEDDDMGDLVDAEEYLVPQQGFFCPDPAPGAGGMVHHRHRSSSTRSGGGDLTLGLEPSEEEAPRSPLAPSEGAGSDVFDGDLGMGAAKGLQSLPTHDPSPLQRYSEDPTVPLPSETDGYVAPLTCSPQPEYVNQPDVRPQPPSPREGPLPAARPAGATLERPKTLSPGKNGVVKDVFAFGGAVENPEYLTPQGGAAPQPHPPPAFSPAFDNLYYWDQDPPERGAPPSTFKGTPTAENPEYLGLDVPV
Assay [3] in a line: SK-BR-3 cell growth inhibitors, pilot screen, 24 h, human (AID 572;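 active = viability at or below 10% of carrier control in both of two separate runs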;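 note: compound exposure lasted between 18 and 24 h rather than exactly 24 h; 100% = carrier-treated control wells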). The note with it: SK-BR-3 viability, CellTiter-Glo luminescence, at 10 µM, stronger effect = lower value.
Assay [4] can be described thus: HUVEC growth inhibition – cell-based, human, primary screen (AID 575;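 active = viability at or below 30% in both replicate assays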;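 note: 100% = median of untreated cell wells with 0.1% DMSO on each plate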). The note with it: HUVEC proliferation, CellTiter-Glo luminescence, 72 h; at 10 µM; stronger effect = lower value. The gist of the method: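 Assay system: Primary human umbilical vein endothelial cells | Quantity: 1250 cells per well | Medium: Supplemented EBM, 2% fetal bovine serum | Detection: CellTiter-Glo luminescence measuring cellular ATP | Read-out: % viability vs DMSO wells | Plate: Collagen-coated 384-well format | Times: 72 h exposure, 37 °C, 5% CO2, 30 min RT equilibration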

Assay [5] is described as follows: growth inhibitors of H69AR lung tumor, primary screen, human, duplicate replicates (AID 580;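 active = viability at or under a set limit in both replicates, limit being median viability minus 3 SD, cut at about 48% in these data, passing the limit was not always enough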;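 note: 100% = mean luminescence of untreated wells and 0% = no signal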). As to conditions: H69AR lung tumor cells viability, ATP luminescence, 72 h; at 10 µM; stronger effect = lower value.
Assay [6] is described as follows: reversal of MRP1-mediated doxorubicin resistance, pilot screen, H69AR cells, doxorubicin co-treatment (AID 601;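 active = viability loss from added drug above about 55%, and viability with drug at most 40%, in both replicates, limit read from the data, passing the limit was not always enough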). As to conditions: CellTiter-Glo, 72 h, at 10 µM; for differential viability (reversal): stronger effect = higher value.
The nature of assay [7]: 384-well plate pilot, post-Golgi transport modulator project, inhibition of yeast transport mutant growth (AID 636; in the data active = inhibition above about 31%). The note with it: absorbance 615 nm, about 18 h, stronger effect = higher value.
Assay [8] is described as follows: growth suppression of yeast trafficking mutant, preliminary HTS, modulators of trafficking downstream of Golgi apparatus project, 1536-format plate, OD 615 nm (AID 637). The note with it: yeast transport mutant growth, absorbance 615 nm, 18 h; stronger effect = higher value.
[9] abbreviates: H69AR cells + 2 uM doxorubicin, measured here: viability with 2 uM doxorubicin, stronger effect = lower value.
Setting [10] is: H69AR cells, compound alone cytotoxicity.

Calls of active or inactive are those of the source. Cut-off read from the data, not from the text of the source, unless noted: active = inhibition above about 30%; inactive = the rest. Peptide text beside a SMILES is read from it. * marks the point of attachment. Boc = CC(C)(C)OC(=O)*

As to `CC1CCCC(NC(=O)CSc2ncccc2C(=O)O)C1C` (stereo not given), the viability in assay [1] was 95%; in assay [3] it was 95% (inactive); in assay [4], 86.4% (inactive); in assay [5] it was 87.8% (inactive); in assay [6] (setting [9]), 84.7%; in assay [6] (setting [10]) it was 87.8%. For the same molecule, the Her2 level in assay [2] was 79% (inactive). In addition, in assay [6] (H69AR cells + 2 uM doxorubicin), the differential viability (reversal) is 3.03% (inactive). Further, the results for the inhibition in assay [7] and in assay [8] were -4.61% (inactive) and -4.36% (inactive), respectively.

Turning to `Cc1cc(C)nc(N2CCCC(C(=O)Nc3nc4ccc(S(C)(=O)=O)cc4s3)C2)n1` (stereo not given), the viability in assay [1] was 80.5%; in assay [3], 80.5% (inactive); in assay [4], 79.5% (inactive); in assay [5], 83.7% (inactive); in assay [6] (setting [9]) it was 93.2%; in assay [6] (setting [10]) it was 83.7%. In addition, the Her2 level in assay [2] is 90% (inactive). Besides, in assay [6] (H69AR cells + 2 uM doxorubicin), the differential viability (reversal) is -9.45% (inactive). Besides, the inhibition is 0% (inactive) in assay [7] and 10.8% (inactive) in assay [8].

Turning to `CC(C)(C)OC(=O)N1CCCC1C(=O)NC(Cc1ccccc1)C(=O)O` (stereo not drawn) (Boc-Pro-Phe-OH; configuration not given here), the viability in assay [1] was 116%; in assay [3] it was 116% (inactive); in assay [4], 96.1% (inactive); in assay [5], 104% (inactive); in assay [6] (setting [9]) it was 95.2%; in assay [6] (setting [10]) it was 104%. For the same molecule, the Her2 level in assay [2] is 102% (inactive). Also, the differential viability (reversal) in assay [6] (H69AR cells + 2 uM doxorubicin) is 8.93% (inactive). For the same molecule, the inhibition in assay [7] is -4.59% (inactive); in assay [8], 0.48% (inactive).

Consider `Cc1cc(C)n2nc(C(=O)NCc3ccco3)nc2n1`, for which the viability in assay [1] is 101%; in assay [3] it was 101% (inactive); in assay [4], 91.4% (inactive); in assay [5] it was 99% (inactive); in assay [6] (setting [9]) it was 94.5%; in assay [6] (setting [10]), 99%. In addition, the Her2 level in assay [2] was 90% (inactive). Further, the differential viability (reversal) in assay [6] (H69AR cells + 2 uM doxorubicin) is 4.53% (inactive). The inhibition in assay [7] was -0.26% (inactive); in assay [8] it was -5.32% (inactive).

As for `CCn1cc(C2=NCC(C)O2)c2ccccc21` (stereo not given), the viability is 96.5% in assay [1]; 96.5% (inactive) in assay [3]; 74.8% (inactive) in assay [4]; 93.5% (inactive) in assay [5]; 90.3% in assay [6] (setting [9]); 93.5% in assay [6] (setting [10]). Besides, in assay [2], the Her2 level is 83% (inactive). Also, the differential viability (reversal) in assay [6] (H69AR cells + 2 uM doxorubicin) was 3.18% (inactive). Further, the inhibition in assay [7] was -5.54% (inactive); in assay [8], -0.32% (inactive).

As for `O=C(Nc1cccnc1)c1ccc2c(c1)OCO2`, the viability in assay [1] was 119%; in assay [3], 119% (inactive); in assay [4], 99.6% (inactive); in assay [5], 97.7% (inactive); in assay [6] (setting [9]) it was 83.9%; in assay [6] (setting [10]) it was 97.7%. The Her2 level in assay [2] was 121% (inactive). Further, the differential viability (reversal) in assay [6] (H69AR cells + 2 uM doxorubicin) was 13.8% (inactive). For the same molecule, the figures for the inhibition in assay [7] and in assay [8] were -5.33% (inactive) and 9.84% (inactive), respectively.

On to `Cc1ccc(-n2nc(-c3cccs3)cc2C(=O)NCC2CCCO2)c(C)c1` (stereo not given), for which the viability was 122% in assay [1]; 122% (inactive) in assay [3]; 71.3% (inactive) in assay [4]; 86.5% (inactive) in assay [5]; 100% in assay [6] (setting [9]); 86.5% in assay [6] (setting [10]). For the same molecule, the Her2 level in assay [2] is 100% (inactive). In assay [6] (H69AR cells + 2 uM doxorubicin), the differential viability (reversal) is -14% (inactive). Further, the inhibition is -4.67% (inactive) in assay [7] and -6.72% (inactive) in assay [8].

As for `CCOc1ccc2ccccc2c1/C=N/n1cncn1`, the viability in assay [1] was 99.5%; in assay [3] it was 99.5% (inactive); in assay [4] it was 87% (inactive); in assay [5], 92.3% (inactive); in assay [6] (setting [9]) it was 103%; in assay [6] (setting [10]), 92.3%. Moreover, the Her2 level in assay [2] is 101% (inactive). The differential viability (reversal) in assay [6] (H69AR cells + 2 uM doxorubicin) was -11.2% (inactive). Moreover, the inhibition in assay [7] is -5.53% (inactive); in assay [8] it was 1.64% (inactive).

On to `CCCCNC(=O)CN(C1CCCCC1)S(C)(=O)=O`, for which the viability in assay [1] is 104%; in assay [3], 104% (inactive); in assay [4], 101% (inactive); in assay [5], 103% (inactive); in assay [6] (setting [9]), 92.4%; in assay [6] (setting [10]), 103%. Besides, the Her2 level in assay [2] is 107% (inactive). For the same molecule, the differential viability (reversal) in assay [6] (H69AR cells + 2 uM doxorubicin) is 11% (inactive). Moreover, the results for the inhibition in assay [7] and in assay [8] were -4.47% (inactive) and -0.16% (inactive), respectively.

`CC(C)(C)OC(=O)NCCc1nnc(SCC(=O)c2ccc(Cl)cc2)o1`: the viability in assay [1] was 97.5%; in assay [3] it was 97.5% (inactive); in assay [4] it was 93.1% (inactive); in assay [5] it was 105% (inactive); in assay [6] (setting [9]) it was 92.4%; in assay [6] (setting [10]) it was 105%. Also, in assay [2], the Her2 level was 106% (inactive). The differential viability (reversal) in assay [6] (H69AR cells + 2 uM doxorubicin) is 13% (inactive). Moreover, the inhibition was -0.78% (inactive) in assay [7] and -3.83% (inactive) in assay [8].

As for `Cc1cccn2c(=O)c3cc(C#N)c(=NC(=O)c4cccnc4)n(CC4CCCO4)c3nc12` (stereo not given), the viability in assay [1] was 92.5%; in assay [3] it was 92.5% (inactive); in assay [4], 94.4% (inactive); in assay [5] it was 71.1% (inactive); in assay [6] (setting [9]) it was 44.1%; in assay [6] (setting [10]), 71.1%. Besides, the Her2 level in assay [2] is 108% (inactive). Moreover, the differential viability (reversal) in assay [6] (H69AR cells + 2 uM doxorubicin) is 27% (inactive). Besides, the inhibition is -1.18% (inactive) in assay [7] and -9.35% (inactive) in assay [8].

For the molecule `Cc1sc(NC(=O)CSc2nnc(COc3ccccc3)n2C)c(C#N)c1C`, the viability in assay [1] was 83%; in assay [3], 83% (inactive); in assay [4], 72.2% (inactive); in assay [5], 70.3% (inactive); in assay [6] (setting [9]), 73.3%; in assay [6] (setting [10]), 70.3%. In addition, the Her2 level in assay [2] is 75.5% (inactive). Further, in assay [6] (H69AR cells + 2 uM doxorubicin), the differential viability (reversal) is -3.05% (inactive). For the same molecule, the inhibition is -1.3% (inactive) in assay [7] and -7.3% (inactive) in assay [8].

For `CCCN(CCC)S(=O)(=O)c1ccc(NS(C)(=O)=O)cc1`, the viability was 110% in assay [1]; 110% (inactive) in assay [3]; 98.2% (inactive) in assay [4]; 105% (inactive) in assay [5]; 99% in assay [6] (setting [9]); 105% in assay [6] (setting [10]). For the same molecule, the Her2 level in assay [2] was 124% (inactive). Moreover, in assay [6] (H69AR cells + 2 uM doxorubicin), the differential viability (reversal) was 6.41% (inactive). Moreover, the results for the inhibition in assay [7] and in assay [8] were -1.18% (inactive) and -5.83% (inactive), respectively.

As to `CC(=O)Nc1ccc(S(=O)(=O)NCc2cn3c(C)csc3n2)cc1`, the viability in assay [1] was 116%; in assay [3], 116% (inactive); in assay [4], 107% (inactive); in assay [5], 102% (inactive); in assay [6] (setting [9]), 81.3%; in assay [6] (setting [10]) it was 102%. Also, the Her2 level in assay [2] is 106% (inactive). Also, in assay [6] (H69AR cells + 2 uM doxorubicin), the differential viability (reversal) was 20.4% (inactive). Moreover, the inhibition in assay [7] was -8.31% (inactive); in assay [8] it was -3.02% (inactive).

Regarding `Cc1ccc(Cn2c(C(=O)NCCCN3CCOCC3)cc3sccc32)cc1`, the viability in assay [1] is 84.5%; in assay [3], 84.5% (inactive); in assay [4] it was 63.6% (inactive); in assay [5], 77.6% (inactive); in assay [6] (setting [9]) it was 81.1%; in assay [6] (setting [10]), 77.6%. Besides, in assay [2], the Her2 level was 76.5% (inactive). Besides, the differential viability (reversal) in assay [6] (H69AR cells + 2 uM doxorubicin) was -3.47% (inactive). Also, the inhibition is -3.16% (inactive) in assay [7] and -1.27% (inactive) in assay [8].

In the case of `CCOC(=O)c1ccc(Oc2nc(SC)nc(N(C)C)n2)cc1`, the viability is 73.5% in assay [1]; 73.5% (inactive) in assay [3]; 85% (inactive) in assay [4]; 107% (inactive) in assay [5]; 105% in assay [6] (setting [9]); 107% in assay [6] (setting [10]). Moreover, in assay [2], the Her2 level was 100% (inactive). In addition, in assay [6] (H69AR cells + 2 uM doxorubicin), the differential viability (reversal) was 2.66% (inactive). In addition, the results for the inhibition in assay [7] and in assay [8] were -1.54% (inactive) and -8.17% (inactive), respectively.

These data come from PubChem BioAssay.
